Assay [1] has as its target T1, Cathepsin B-like cysteine protease (Trypanosoma brucei, UniProt Q6R7Z5).
T1 sequence (Q6R7Z5 whole entry): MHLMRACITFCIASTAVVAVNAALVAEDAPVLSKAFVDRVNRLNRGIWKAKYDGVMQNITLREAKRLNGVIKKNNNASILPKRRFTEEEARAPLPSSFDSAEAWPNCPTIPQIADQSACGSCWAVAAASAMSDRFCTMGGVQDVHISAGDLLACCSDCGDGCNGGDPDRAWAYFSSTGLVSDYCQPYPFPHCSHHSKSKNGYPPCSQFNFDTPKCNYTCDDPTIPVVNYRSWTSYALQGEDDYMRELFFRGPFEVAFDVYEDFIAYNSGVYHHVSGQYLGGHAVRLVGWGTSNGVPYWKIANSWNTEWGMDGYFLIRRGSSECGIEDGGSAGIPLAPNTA
In words: Inhibition of Trypanosoma brucei cathepsin B-like cysteine protease. The method, boiled down: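 Recombinant TbcatB zymogen expressed in Pichia pastoris, purified by HIC and anion exchange, titrated with CA074; 35 nM final. Inhibitor preincubated 20 min at room temperature, then Z-Phe-Arg-AMC (10 µM final). Initial rate from fluorescence (ex 350/em 460 nm) over 10 min. Triplicate. Sigmoidal IC50 fit.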

Assay [2] deals with Trypanosoma brucei. In words: Antitrypanosomal activity against Trypanosoma brucei. The class given is functional, organism-based. The method, boiled down:
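Culture-adapted bloodstream T. brucei grown in HMI-9 with pen/strep, 10% heat-inactivated FBS and 10% Serum Plus at 37 °C, 5% CO2, diluted to 1 × 10^4 cells/mL. Inhibitor added from DMSO, 48 h at 37 °C, then 1 h room-temperature equilibration. Cell Titer Glo luminescence read after 8 min. Quadruplicate. IC50 by curve fitting. Values shift up to 10-fold with FBS lot.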

Assay [3] deals with Procathepsin L (Homo sapiens, UniProt P07711). In words: Inhibition of human liver cathepsin L. The gist of the method: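 Inhibitor preincubated 20 min at room temperature before Z-Phe-Arg-AMC (10 µM final). Initial rate from fluorescence (ex 350/em 460 nm) over 10 min. Quadruplicate. Sigmoidal IC50 fit.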
Sequence of Procathepsin L (P07711 whole entry): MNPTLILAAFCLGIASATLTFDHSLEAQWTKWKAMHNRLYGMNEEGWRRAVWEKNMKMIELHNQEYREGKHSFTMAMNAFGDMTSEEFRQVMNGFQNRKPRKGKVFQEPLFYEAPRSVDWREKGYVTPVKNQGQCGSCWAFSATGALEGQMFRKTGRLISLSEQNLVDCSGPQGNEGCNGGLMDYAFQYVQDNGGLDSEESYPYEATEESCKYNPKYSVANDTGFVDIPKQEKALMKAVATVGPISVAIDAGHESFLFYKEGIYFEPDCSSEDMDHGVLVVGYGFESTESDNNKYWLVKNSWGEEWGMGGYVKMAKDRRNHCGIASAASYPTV
Assay [4] deals with Cathepsin B (Homo sapiens, UniProt P07858). In words: Inhibition of human liver cathepsin B. The gist of the method:
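Human liver enzyme at 0.56 ng/mL final in sodium acetate pH 5.5 buffer with 4 mM DTT, 0.01% Triton X-100, 0.5 mM EDTA. 20 min room-temperature preincubation with inhibitor, then Z-Arg-Arg-AMC (10 µM final). Quadruplicate. Sigmoidal IC50 fit.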

SMILES strings stand for the structures.

As for `CCCCCCNc1nc(C#N)nc2c1ncn2C1CCCC1`, the IC50 in assay [1] is greater than 25 µM; in assay [2] it was 1.5 µM; in assay [3], 28.4 µM; in assay [4], greater than 30 µM.

Turning to `CCCCCCNc1nc(C#N)nc2c1ncn2Cc1ccccc1`, the IC50 in assay [1] was greater than 25 µM; in assay [2] it was 0.7 µM; in assay [3], greater than 30 µM; in assay [4] it was greater than 30 µM.

With `CCCCn1cnc2c(NC(C)c3ccccc3)nc(C#N)nc21` (centres undefined), the IC50 in assay [1] is greater than 25 µM; in assay [2], 1.5 µM; in assay [3] it was 9.4 µM; in assay [4], greater than 30 µM.

As to `CCC(C)CNc1nc(C#N)nc2c1ncn2Cc1ccccc1` (centres undefined), the half-inhibitory concentration (IC50) in assay [1] is 5 µM; in assay [2] it was 3.4 µM; in assay [3], 5.83 µM; in assay [4], greater than 30 µM.

In the case of `N#Cc1nc(NC2CCCCC2)c2ncn(C3CCCCC3)c2n1`, the IC50 amounted to 8.3 µM in assay [1], 1.4 µM in assay [2], 3.3 µM in assay [3] and 23.6 µM in assay [4].

On to `CC(Nc1nc(C#N)nc2c1ncn2C1CCCC1)c1ccccc1` (centres undefined), for which the IC50 in assay [1] was greater than 25 µM; in assay [2], 3.4 µM; in assay [3], 11.8 µM; in assay [4] it was greater than 30 µM.

Turning to `COc1ccc(CNc2nc(C#N)nc3c2ncn3C2CCCC2)cc1`, the IC50 in assay [1] was 7 µM; in assay [2], 0.8 µM; in assay [3], 4 µM; in assay [4], greater than 30 µM.

For the compound `CCCCn1cnc2c(NCc3cccc(C)c3)nc(C#N)nc21`, the IC50 in assay [1] is 11 µM; in assay [2], 0.27 µM; in assay [3], 3.91 µM; in assay [4], greater than 30 µM.

Take `Cc1cccc(CNc2nc(C#N)nc3c2ncn3CC2CCCCC2)c1`: the IC50 in assay [1] was greater than 25 µM; in assay [2], 2.2 µM; in assay [3] it was greater than 30 µM; in assay [4], greater than 30 µM.

Turning to `CCCCn1cnc2c(NCc3ccccc3)nc(C#N)nc21`, the half-inhibitory concentration (IC50) in assay [1] is 14 µM; in assay [2], 1.7 µM; in assay [3], 4.38 µM; in assay [4], greater than 30 µM.

Take `Cc1cccc(CNc2nc(C#N)nc3c2ncn3C2CCCC2)c1`: the 50% inhibitory concentration (IC50) in assay [1] was greater than 25 µM; in assay [2], 1.1 µM; in assay [3], 10.5 µM; in assay [4] it was greater than 30 µM.

For the compound `N#Cc1nc(NC2CCCCC2)c2ncn(Cc3ccccc3)c2n1`, the IC50 in assay [1] stood at 2.3 µM; in assay [2], 0.33 µM; in assay [3] it was 3.79 µM; in assay [4] it was 17.7 µM.

On to `CCCCCCNc1nc(C#N)nc2c1ncn2CC1CCCCC1`, for which the IC50 in assay [1] was greater than 25 µM; in assay [2] it was 3.6 µM; in assay [3], greater than 30 µM; in assay [4], greater than 30 µM.

`CC(Nc1nc(C#N)nc2c1ncn2Cc1ccccc1)c1ccccc1` (centres undefined): the IC50 is greater than 25 µM in assay [1], 1.3 µM in assay [2], greater than 30 µM in assay [3] and greater than 30 µM in assay [4].

Take `Cc1cccc(CNc2nc(C#N)nc3c2ncn3Cc2ccccc2)c1`: the IC50 in assay [1] was 3.3 µM; in assay [2], 0.48 µM; in assay [3] it was 10.5 µM; in assay [4] it was greater than 30 µM.

With `CCCn1cnc2c(NC3CCCCC3)nc(C#N)nc21`, the IC50 turned out to be 8.3 µM in assay [1], 12 µM in assay [2], 2.53 µM in assay [3] and 19 µM in assay [4].

A word on the IC50: it is the concentration that gives 50% inhibition. Lower therefore signals higher potency.

(Values after ChEMBL document CHEMBL1140721, “Development of potent purine-derived nitrile inhibitors of the trypanosomal protease TbcatB” (J Med Chem, 2008).)
